Screening results deposited in PubChem BioAssay by The Scripps Research Institute Molecular Screening Center.
NPY-Y1 antag = blocks the human neuropeptide Y Y1 receptor. HEK293-CNG Y1 cells, membrane potential fluorescence; NPY at EC95, then isoproterenol. P25929. AID 1040. inhibition, % at 3.6 µM. 200,000 compounds, 1% hits;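 active = inhibition above the campaign mean inhibition of all tested compounds plus 3 SD, cut at about 20% in these data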
Target sequence (P25929 whole entry, looked up): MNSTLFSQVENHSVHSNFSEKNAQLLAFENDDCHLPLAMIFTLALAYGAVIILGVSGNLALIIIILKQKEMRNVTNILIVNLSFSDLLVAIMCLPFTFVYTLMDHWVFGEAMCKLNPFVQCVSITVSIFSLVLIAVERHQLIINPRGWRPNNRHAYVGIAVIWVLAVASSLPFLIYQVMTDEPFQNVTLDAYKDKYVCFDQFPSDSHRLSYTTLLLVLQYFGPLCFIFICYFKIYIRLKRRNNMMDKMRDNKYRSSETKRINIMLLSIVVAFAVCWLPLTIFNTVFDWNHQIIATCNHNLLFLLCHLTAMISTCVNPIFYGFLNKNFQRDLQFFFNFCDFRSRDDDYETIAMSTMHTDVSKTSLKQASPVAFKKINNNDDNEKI
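Material: HEK293 cells co-expressing NPY Y1 receptor and cyclic-nucleotide gated channel. Timing: compound incubation 1 h at room temperature, readout 45 min post-stimulation. Signal: fluorescence, membrane potential probe.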
NPY-Y2 antag = antagonists of human neuropeptide Y receptor Y2; NPY-Y2 expressing cells, antagonist mode; inhibition, % at 2.7 µM; P49146; 140,000 compounds, 0.99% hits; in the data active = inhibition above about 17%
NPY1 pot ag = potentiates or activates human NPY-Y1 receptor | activation, % at 3.6 µM | NPY-Y1 expressing cells, potentiator/agonist activation | AID 1304 | 220,000 compounds, 0.37% hits; in the data active = activation above about 33%, passing the limit was not always enough;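 also: cells stimulated with NPY at EC10 then isoproterenol at EC100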
NPY2 pot ag = human NPY-Y2 potentiation or agonism, primary screen | 220,000 compounds, 0.45% hits | cells expressing NPY-Y2, potentiator/agonist read-out | activation, % at 3.6 µM | P49146; in the data active = activation above about 27%;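 also: cells stimulated with NPY near EC25 plus isoproterenol at EC100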
Numbers stand for hits; 0 = inactive; - = no result given. Sampled rows, rich in hits. Any-hit rate of the full collection: about 1.8%.

SMILES	NPY-Y1 antag	NPY-Y2 antag	NPY1 pot ag	NPY2 pot ag
N#Cc1nc(COc2ccc(F)cc2)oc1N1CCN(Cc2ccccc2)CC1	34	32	0	0
CC1CCC(C(C)C)C(OCC(O)CN2CCOCC2)C1 (configuration not stated)	0	0	73.8	76.3
c1csc(-c2csc3nc(CN4CCOCC4)nc(NCc4ccc5c(c4)OCO5)c23)c1	44.2	35.8	0	0
O=C(NC1CCCCCCC1)C1CCCN(S(=O)(=O)c2cnc[nH]2)C1 (configuration not stated)	0	0	0	42
COc1ccc(-c2cc(N)n(S(=O)(=O)c3c(F)c(F)c(F)c(F)c3F)n2)cc1OC	87.4	98.5	0	0
CCC[N+](CC#Cc1ccccc1)(CCC)CC(=O)c1ccc(Cl)cc1	29.1	19.1	0	0
COc1ccc(COCC(O)CN2CCOCC2)cc1OC (configuration not stated)	0	0	54.3	78.5
C=CCn1c(SC(C)C(=O)NCc2ccc3c(c2)OCO3)nnc1C1CCCCC1 (configuration not stated)	27.6	20.1	0	0
CCOc1ccc(NC(=O)C(Cc2ccccc2)N2C(=O)c3cccc4cccc(c34)C2=O)cc1 (configuration not stated)	0	-	0	0
Cc1c(C(=O)Nc2nc3ccccc3[nH]2)oc2ccccc12	0	0	0	0
COc1ccc(S(=O)(=O)n2nc(-c3cc(OC)c(OC)c(OC)c3)cc2N)cc1OC	0	0	0	0
COc1cccc(OCC(O)CN2CCOCC2)c1 (configuration not stated)	0	0	59.8	44.8
CCN(CC)C(=O)C(Sc1ccccc1)c1ccccc1 (configuration not stated)	0	0	0	0
Cc1ccc(Nc2c(-c3ccc(N4CCOCC4)cc3)nc3cnccn23)cc1	-	-	0	0
CCOc1cccc2sc(N(CCCN(C)C)C(=O)Cc3ccccc3)nc12	0	-	0	0
Cc1ccccc1OCC(=O)Nc1ccc2c(c1)Cc1ccccc1-2	31.8	18.9	0	0
N=C1C(c2ccccc2)=C(O)CN1c1ccc2c(c1)OCO2	0	0	0	0
N=c1n(Cc2ccccc2)c2ccccc2n1CC(O)COc1ccccc1 (configuration not stated)	41.1	43.5	0	0
CCOC(=O)c1c(NC(C)=O)sc2c(OCCN(CC)CC)c(Br)ccc12	0	-	0	0
O=C(CSC1CN(C(c2ccccc2)c2ccccc2)C1)N/N=C/c1ccccc1	-	-	0	0
Cc1ccc(C(=O)O/N=C2\CCSc3ccc(C)cc32)cc1	23	21	0	0
CCc1ccc(-c2nc(SCC(=O)N3CCOCC3)n[nH]2)cc1	0	-	0	0
Cc1c(C(=O)N/N=C/c2cccnc2)sc(=S)n1C	0	0	57.1	54.4
CCOc1ccc(-c2cc(C(=O)Nc3ccc4c(c3)OCCO4)c3ccccc3n2)cc1	27	0	0	0
Cn1nc(C(F)(F)F)c(-c2cccc(C(F)(F)F)c2)c1NC(=O)Nc1ccc(F)cc1	-	-	111	102
SMILES	NPY-Y1 antag	NPY-Y2 antag	NPY1 pot ag	NPY2 pot ag
Cc1cccc2nc(-c3ccco3)c(Nc3ccccc3)n12	0	-	47.3	33.7
N#Cc1nc(COc2ccc(Br)cc2)oc1N1CCN(Cc2ccccc2)CC1	35	32	0	0
CCc1ccc(NC(=O)c2ccccc2NC(=O)C2CCCO2)cc1 (configuration not stated)	0	0	0	0
CCCCn1c(=N)n(CC(O)COc2ccc(C)cc2)c2ccccc21 (configuration not stated)	61.0	47.0	0	0
CCOC(=O)c1ccc(NC(=O)CC2S/C(=N/N=C/c3c[nH]c4ccccc34)NC2=O)cc1 (configuration not stated)	0	0	49	33
CCNC(=O)N1CCOCC1	0	0	0	0
CC1Cc2ccccc2N1Cc1nc2cc(Cl)ccc2c(=O)[nH]1 (configuration not stated)	0	0	65	61
O=C(NCCCN1CCOCC1)C(=O)NCc1ccccc1Cl	0	-	0	0
CC1CCN(c2nnc(-c3ccccc3)c3ccccc23)CC1	0	-	0	0
Cc1cccc(C)c1-n1c(C)nn(CC2CC2)c1=O	0	-	0	0
CCOc1ccc(N(C(=O)c2cnsn2)C(C(=O)NC2CCCCC2)c2ccncc2)cc1 (configuration not stated)	34	20	0	0
COC(=O)c1ccc2c(=O)[nH]c(CN3c4ccccc4CC3C)nc2c1 (configuration not stated)	0	0	0	0
COc1cccc(CNc2cc(CSc3ccc(Cl)cc3)nc(C)n2)c1	20.6	21.3	0	0
Cc1cc(C)c(C)c(S(=O)(=O)N2CCN(c3ccc(O)cc3)CC2)c1C	0	-	0	0
COc1ccc(CNC(=O)COC(=O)CCc2nc3ccccc3c(=O)[nH]2)cc1	0	-	0	0
CCOC(=O)C1=C(O)/C(=C\c2ccc(CNC(=O)C(=O)Nc3ccc(C)c(C)c3)o2)N=C1C	0	0	0	0
CCCCOC(=O)c1cc(=O)[nH]c2ccccc12	0	0	0	0
Cc1ccc(S(=O)(=O)/N=C(/Nc2nc(C)cc(C)n2)N2CCOCC2)cc1	25.2	0	0	0
CC(C)c1ccc(N2CC(C)(C)C2=O)cc1	0	-	0	0
OC(CNCCc1ccccc1)COc1ccc(OCC(O)CNCCc2ccccc2)cc1 (configuration not stated)	-	-	0	0
Clc1cccc(Nc2nc(-c3ccncc3)cs2)c1	0	-	45.5	50.7
CCCC(c1nnnn1Cc1ccco1)N1CCN(c2cc(Cl)ccc2C)CC1 (configuration not stated)	29	27	0	0
O=[N+]([O-])c1ccc(C2CCCC/C2=N/OCc2ccccc2F)c([N+](=O)[O-])c1 (configuration not stated)	21.1	18.5	0	0
N#Cc1ccsc1NC(=O)COc1ccc(-c2nnco2)cc1	0	0	0	0
COC(=O)c1cc(C(=O)c2ccccc2)n2c(=O)/c(=C\N(C)C)sc12	-	-	0	0
SMILES	NPY-Y1 antag	NPY-Y2 antag	NPY1 pot ag	NPY2 pot ag
Cc1cccc(Oc2nc(CN3CCOCC3)nc3sc4c(c23)CCCC4)c1	20.4	29.1	0	0
CC(=O)Oc1c(C)cc(Cl)cc1C(=O)Nc1ccc([N+](=O)[O-])cc1Cl	0	20.2	0	0
COc1cc2c(cc1OC)C(=S)NC(C)(C)C2	0	0	103	46
Cc1cccc(Nc2nc(-c3ccncc3)cs2)c1	0	-	47.0	35.0
Cc1ccccc1NC1C=CS(=O)(=O)C1 (configuration not stated)	0	0	0	107
COc1ccc(S(=O)(=O)N2CCCC(C(=O)NCc3ccco3)C2)cc1Cl (configuration not stated)	0	0	0	0
